Measurements as given in ChEMBL document CHEMBL1147105, “In vitro and in vivo activities of PD 0305970 and PD 0326448, new bacterial gyrase/topoisomerase inhibitors with potent antibacterial activities versus multidrug-resistant gram-positive and fastidious organism groups” (2007).

Tests used:
[1] = tested on: Staphylococcus saprophyticus; test: Antibacterial activity against Staphylococcus saprophyticus; format: functional
Summary of the method: (§1)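 Broth microdilution MIC following CLSI guidelines, in cation-adjusted Mueller-Hinton broth, incubated at 35°C. Recent clinical isolates and reference strains, with identity confirmed by automated and standard microbiological methods. Results reported as MIC range, MIC50 and MIC90.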

[2] = tested on: Citrobacter freundii; test: Antibacterial activity against Citrobacter freundii; format: functional; summary of the method: as §1
[3] = tested on: Streptococcus viridans; test: Antibacterial activity against Streptococcus viridans; format: functional
Summary of the method: (§2)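 Broth microdilution MIC following CLSI guidelines, in cation-adjusted Mueller-Hinton broth with 3% lysed horse blood. Plates incubated at 35°C. Clinical isolates and reference strains, with identity confirmed by standard microbiological methods.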

[4] = tested on: Actinomyces sp.; test: Antibacterial activity against Actinomyces sp.; format: functional
[5] = tested on: Shigella flexneri; test: Antibacterial activity against Shigella flexneri; format: functional; summary of the method: as §1
[6] = tested on: Burkholderia cepacia; test: Antibacterial activity against Burkholderia cepacia; format: functional; summary of the method: as §1
[7] = tested on: Hoylesella oralis; test: Antibacterial activity against Prevotella oralis; format: functional
Summary of the method: (§3)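 Anaerobic broth microdilution MIC following CLSI guidelines, in supplemented Brucella broth. Run in an anaerobe chamber under 5% CO2, 5% H2 and 90% N2 at 35°C, and read after 48 h. Reported as MIC range, MIC50 and MIC90.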

[8] = tested on: Peptoniphilus asaccharolyticus; test: Antibacterial activity against Peptostreptococcus asaccharolyticus; format: functional; summary of the method: as §3
[9] = tested on: Clostridioides difficile; test: Antibacterial activity against Clostridium difficile; format: functional; summary of the method: as §3
[10] = tested on: Anaerococcus prevotii; test: Antibacterial activity against Peptostreptococcus prevotii; format: functional; summary of the method: as §3
[11] = tested on: Shigella dysenteriae; test: Antibacterial activity against Shigella dysenteriae; format: functional
[12] = tested on: Moraxella catarrhalis; test: Antibacterial activity against beta-lactamase positive Moraxella catarrhalis; format: functional
[13] = tested on: Alloiococcus otitis; test: Antibacterial activity against Alloiococcus otitidis; format: functional
Summary of the method: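 MIC by broth microdilution following CLSI guidelines, in cation-adjusted Mueller-Hinton broth with 3% lysed horse blood. Incubated at 35°C and read after 48 h. Reported as MIC range, MIC50 and MIC90.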

[14] = tested on: Bacteroides thetaiotaomicron; test: Antibacterial activity against Bacteroides thetaiotaomicron; format: functional; summary of the method: as §3
[15] = tested on: Staphylococcus aureus; test: Antibacterial activity against oxacillin-susceptible Staphylococcus aureus; format: functional
Summary of the method: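 MIC by CLSI broth microdilution for nonfastidious organisms, in cation-adjusted Mueller-Hinton broth incubated at 35°C.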

[16] = tested on: Klebsiella oxytoca; test: Antibacterial activity against Klebsiella oxytoca; format: functional; summary of the method: as §1
[17] = tested on: Staphylococcus warneri; test: Antibacterial activity against Staphylococcus warneri; format: functional; summary of the method: as §1
[18] = tested on: Enterococcus faecium; test: Antibacterial activity against Enterococcus faecium; format: functional
Summary of the method: (§4)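 Broth microdilution MIC per CLSI guidelines, incubated at 35°C. Cation-adjusted Mueller-Hinton broth for nonfastidious organisms and staphylococci. Streptococci tested in the same broth with 3% lysed horse blood. Anaerobes tested in supplemented Brucella broth inside an anaerobe chamber (5% CO2, 5% H2, 90% N2), read after 48 h. Strains were mainly recent clinical isolates with confirmed identity.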

[19] = tested on: Bacteroides fragilis; test: Antibacterial activity against Bacteroides fragilis; format: functional; summary of the method: as §3
[20] = tested on: Enterococcus faecalis; test: Antibacterial activity against Enterococcus faecalis; format: functional; summary of the method: as §4
[21] = tested on: Streptococcus sanguinis; test: Antibacterial activity against Streptococcus sanguis; format: functional; summary of the method: as §2
[22] = tested on: Fusobacterium nucleatum; test: Antibacterial activity against Fusobacterium nucleatum; format: functional; summary of the method: as §3
[23] = tested on: Enterococcus faecalis; test: Antibacterial activity against VanB-resistant Enterococcus faecalis; format: functional; summary of the method: as §4
[24] = tested on: Enterococcus gallinarum; test: Antibacterial activity against Enterococcus gallinarum; format: functional
[25] = tested on: Staphylococcus haemolyticus; test: Antibacterial activity against Staphylococcus haemolyticus; format: functional
Summary of the method: (§5)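 Broth microdilution MIC following CLSI guidelines, in cation-adjusted Mueller-Hinton broth containing 3% lysed horse blood, incubated at 35°C. Clinical isolates with identity confirmed. Reported as MIC range, MIC50 and MIC90.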

[26] = tested on: Fusobacterium necrophorum; test: Antibacterial activity against Fusobacterium necrophorum; format: functional; summary of the method: as §3
[27] = tested on: Cutibacterium acnes; test: Antibacterial activity against Propionibacterium acnes; format: functional
[28] = tested on: Listeria monocytogenes; test: Antibacterial activity against Listeria monocytogenes; format: functional; summary of the method: as §5
[29] = tested on: Streptococcus agalactiae; test: Antibacterial activity against Streptococcus agalactiae; format: functional; summary of the method: as §5
[30] = tested on: Corynebacterium jeikeium; test: Antibacterial activity against Corynebacterium jeikeium; format: functional; summary of the method: as §5
[31] = tested on: Enterococcus casseliflavus; test: Antibacterial activity against Enterococcus casseliflavus; format: functional
[32] = tested on: Salmonella enteritidis; test: Antibacterial activity against Salmonella enterica serovar Enteritidis; format: functional, Salmonella enterica subsp. enterica serovar Enteritidis; summary of the method: as §1
[33] = tested on: Moraxella catarrhalis; test: Antibacterial activity against beta-lactamase negative Moraxella catarrhalis; format: functional
[34] = tested on: Bacteroides ovatus; test: Antibacterial activity against Bacteroides ovatus; format: functional; summary of the method: as §3
[35] = tested on: Prevotella bivia; test: Antibacterial activity against Prevotella bivia; format: functional; summary of the method: as §3

C[C@H]1NCc2cc(-c3ccc4c(=O)c(C(=O)O)cn(C5CC5)c4c3OC(F)F)ccc21 [GARENOXACIN]
8 µg/mL: MIC50 [18] | MIC90 [23]
0.25 µg/mL: MIC90 [3] | MIC50 [7] | MIC90 [21] | MIC50 [24] | MIC50 [28] | MIC50 [30] | MIC90 [30] | MIC50 [31] | MIC50 [35]
0.06 µg/mL: MIC90 [1] | MIC50 [12] | MIC90 [12] | MIC50 [15] | MIC90 [15] | MIC50 [25]
0.125 µg/mL: MIC50 [3] | MIC [4] | MIC90 [5] | MIC90 [11] | MIC50 [16] | MIC50 [21] | MIC [22] | MIC [26] | MIC50 [29] | MIC90 [29] | MIC90 [32]
4 µg/mL: MIC90 [14] | MIC90 [20] | MIC90 [25] | MIC90 [34]
2 µg/mL: MIC50 [14] | MIC90 [16] | MIC90 [19] | MIC50 [20] | MIC50 [23] | MIC90 [27] | MIC50 [34]
0.015 µg/mL: MIC [8] | MIC [10]
1 µg/mL: MIC50 [2] | MIC90 [7] | MIC90 [9] | MIC50 [27] | MIC90 [35]
> 64 µg/mL: MIC90 [2] | MIC90 [6]
32 µg/mL: MIC50 [6] | MIC90 [18]
0.03 µg/mL: MIC50 [1] | MIC50 [5] | MIC50 [11] | MIC [17] | MIC50 [32] | MIC50 [33] | MIC90 [33]
≤ 0.001 µg/mL: MIC50 [13] | MIC90 [13]
0.5 µg/mL: MIC50 [9] | MIC50 [19] | MIC90 [28] | MIC90 [31]
0.2 µg/mL: MIC90 [24]
